Legend:
[1] = (§1) Inhibitory concentration was tested on electrically stimulated guinea pig ileal longitudinal muscle using Morphine as mu opioid receptor agonist at 100 nM of the compound; assay type: functional
How it was run: (§2)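 Electrically stimulated guinea pig ileal longitudinal muscle (ethylketazocine, morphine) and mouse vas deferens (DADLE). Antagonist 100 nM preincubated 15 min before standard agonist testing. IC50 ratio = agonist IC50 with antagonist divided by control agonist IC50 in the same preparation. For the kappa line, Ke = [antagonist]/(IC50 ratio − 1).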

[2] = (§3) Antagonist potency at a concentration of 100 nM; assay type: functional; how it was run: as §2
[3] = test system: Opioid receptors; delta & kappa; assay: Selectivity ratio of delta opioid receptor to that of kappa opioid receptor; assay type: protein assay
[4] = biological target: Opioid receptors; delta & kappa (Homo sapiens) (UniProt P41145+P41143); assay: (§4) Selectivity ratio of kappa opioid receptor to that of delta opioid receptor; assay type: protein assay
Chain of Opioid receptors; delta & kappa (Homo sapiens) (P41143 whole entry, looked up): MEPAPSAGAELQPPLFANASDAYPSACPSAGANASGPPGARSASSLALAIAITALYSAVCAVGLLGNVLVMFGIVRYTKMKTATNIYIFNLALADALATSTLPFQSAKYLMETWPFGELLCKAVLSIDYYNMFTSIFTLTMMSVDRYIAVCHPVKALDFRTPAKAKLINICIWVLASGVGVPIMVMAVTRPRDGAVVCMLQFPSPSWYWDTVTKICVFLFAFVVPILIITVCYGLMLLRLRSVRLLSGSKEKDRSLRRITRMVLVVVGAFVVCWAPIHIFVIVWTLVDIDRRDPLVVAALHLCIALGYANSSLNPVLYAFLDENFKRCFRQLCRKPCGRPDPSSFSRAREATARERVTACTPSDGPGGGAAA
Chain of Opioid receptors; delta & kappa (Homo sapiens) (P41145 whole entry, looked up): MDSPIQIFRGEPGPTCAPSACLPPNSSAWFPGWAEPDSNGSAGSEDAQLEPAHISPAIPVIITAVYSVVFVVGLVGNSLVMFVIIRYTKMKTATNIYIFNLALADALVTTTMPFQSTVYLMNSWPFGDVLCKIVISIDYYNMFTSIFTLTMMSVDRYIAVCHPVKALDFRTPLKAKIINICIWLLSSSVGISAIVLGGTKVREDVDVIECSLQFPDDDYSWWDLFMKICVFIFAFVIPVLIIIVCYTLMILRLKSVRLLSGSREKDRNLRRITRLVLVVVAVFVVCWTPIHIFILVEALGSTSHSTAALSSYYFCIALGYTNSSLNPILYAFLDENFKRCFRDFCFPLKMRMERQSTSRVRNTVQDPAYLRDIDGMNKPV

[5] = biological target: T1, Opioid receptors; mu & kappa (Homo sapiens) (UniProt P41145+P35372); assay: (§5) Selectivity ratio of kappa opioid receptor to that of mu opioid receptor; assay type: protein assay
T1 sequence (P35372 whole entry, looked up): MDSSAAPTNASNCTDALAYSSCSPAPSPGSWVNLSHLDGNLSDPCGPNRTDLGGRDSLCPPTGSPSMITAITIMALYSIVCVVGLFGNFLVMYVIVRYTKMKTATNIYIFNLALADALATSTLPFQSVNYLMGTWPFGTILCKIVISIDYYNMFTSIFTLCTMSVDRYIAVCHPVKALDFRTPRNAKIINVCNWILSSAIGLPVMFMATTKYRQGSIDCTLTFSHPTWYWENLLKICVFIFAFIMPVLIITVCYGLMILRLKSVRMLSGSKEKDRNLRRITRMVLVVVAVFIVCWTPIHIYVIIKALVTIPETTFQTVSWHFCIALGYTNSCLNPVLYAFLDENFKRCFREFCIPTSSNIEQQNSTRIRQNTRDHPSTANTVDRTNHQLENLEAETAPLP
T1 sequence (P41145 whole entry, looked up): as the sequence (P41145 whole entry, looked up) above

[6] = biological target: T1, Opioid receptors; mu & kappa (Homo sapiens); assay: Selectivity ratio of mu opioid receptor to that of kappa opioid receptor; assay type: protein assay
[7] = (§6) Inhibitory concentration was tested on electrically stimulated guinea pig ileal longitudinal muscle using ethylketazocine as kappa opioid receptor agonist at 100 nM of the compound; assay type: functional; how it was run: as §2
[8] = biological target: Mu-type opioid receptor (Cavia porcellus) (UniProt P97266); assay: as §1; assay type: functional; how it was run: as §2
Chain of Mu-type opioid receptor (Cavia porcellus) (P97266 whole entry): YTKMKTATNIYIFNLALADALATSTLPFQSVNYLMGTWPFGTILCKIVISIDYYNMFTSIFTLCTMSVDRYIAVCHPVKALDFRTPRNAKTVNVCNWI

[9] = biological target: Kappa-type opioid receptor (Cavia porcellus) (UniProt P41144); assay: as §3; assay type: functional; how it was run: as §2
Chain of Kappa-type opioid receptor (Cavia porcellus) (P41144 whole entry): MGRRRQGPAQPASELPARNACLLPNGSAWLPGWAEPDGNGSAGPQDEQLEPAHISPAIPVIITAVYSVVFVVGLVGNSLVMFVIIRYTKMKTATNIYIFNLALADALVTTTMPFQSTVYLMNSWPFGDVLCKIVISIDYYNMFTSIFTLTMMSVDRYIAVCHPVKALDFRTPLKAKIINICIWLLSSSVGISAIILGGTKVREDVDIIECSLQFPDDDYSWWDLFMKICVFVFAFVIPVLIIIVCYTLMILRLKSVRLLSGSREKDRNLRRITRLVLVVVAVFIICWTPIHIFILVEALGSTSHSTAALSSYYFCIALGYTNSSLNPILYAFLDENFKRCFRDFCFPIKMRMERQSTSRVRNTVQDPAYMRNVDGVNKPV

[10] = biological target: Delta-type opioid receptor (Mus musculus) (UniProt P32300); assay: (§7) Inhibitory concentration was tested on electrically stimulated mouse vas deferens using DADLE as delta opioid receptor agonist at 100 nM of the compound; assay type: functional; how it was run: as §2
Chain of Delta-type opioid receptor (Mus musculus) (P32300 whole entry): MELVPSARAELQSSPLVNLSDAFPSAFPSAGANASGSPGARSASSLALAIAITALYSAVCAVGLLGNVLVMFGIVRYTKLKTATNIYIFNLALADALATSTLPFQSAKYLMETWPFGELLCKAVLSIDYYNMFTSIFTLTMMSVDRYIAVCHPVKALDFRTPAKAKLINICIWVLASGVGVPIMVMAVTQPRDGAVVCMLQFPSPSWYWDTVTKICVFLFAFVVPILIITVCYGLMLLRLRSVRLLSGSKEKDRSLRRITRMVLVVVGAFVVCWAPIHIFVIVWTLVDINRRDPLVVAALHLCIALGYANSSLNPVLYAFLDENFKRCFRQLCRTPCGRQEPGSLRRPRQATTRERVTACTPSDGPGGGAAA

[11] = biological target: Kappa-type opioid receptor (Cavia porcellus) (UniProt P41144); assay: as §6; assay type: functional; how it was run: as §2
[12] = biological target: Kappa-type opioid receptor (Cavia porcellus) (UniProt P41144); assay: as §5
[13] = biological target: Kappa-type opioid receptor (Cavia porcellus) (UniProt P41144); assay: as §4
[14] = biological target: Kappa-type opioid receptor (Cavia porcellus, UniProt P41144); assay: The binding affinity on kappa-opioid receptor using [3H]- U-69,593 as radioligand
Chain of Kappa-type opioid receptor (P41144 whole entry): as the sequence (P41144 whole entry) above
How it was run: (§8)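 Competition binding in guinea pig brain membranes against selective tritiated radioligands. Displacement of [3H]U69593 at kappa, [3H]DAMGO at mu, [3H]DPDPE at delta sites.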

[15] = biological target: Mu-type opioid receptor (Cavia porcellus, UniProt P97266); assay: The binding affinity against mu-opioid receptor using [3H]- DAMGO as radioligand; how it was run: as §8
Chain of Mu-type opioid receptor (P97266 whole entry): as the sequence (P97266 whole entry) above

[16] = as §7; assay type: functional; how it was run: as §2

Row | SMILES | Ratio [1] | Ke [2] | Ratio [3] | Ratio [4] | Ratio [5] | Ratio [6] | Ratio [7] | Ratio [8] | Ke [9] | Ratio [10] | Ratio [11] | Ratio [12] | Ratio [13] | Ki [14] | Ki [15] | Ratio [16]
1 | O=C(NCCN1CC[C@]23c4c5ccc(O)c4O[C@H]2c2[nH]c4c(c2C[C@@]3(O)C1=C5)C[C@@]1(O)[C@H]2Cc3ccc(O)c5c3[C@@]1(CCN2CC1CC1)[C@H]4O5)OCc1ccccc1 | 4.5 | 4 nM | 325 | 5.7 | 5.7 | 194 | 26 |  |  |  |  |  |  |  |  | 
2 | NCC(=O)N1CC[C@]23c4c5ccc(O)c4O[C@H]2c2[nH]c4c(c2C[C@@]3(O)[C@H]1C5)C[C@@]1(O)[C@H]2Cc3ccc(O)c5c3[C@@]1(CCN2CC1CC1)[C@H]4O5 |  |  |  |  |  |  |  | 1.4 | 9.3 nM | 2.2 | 11.8 | 8.4 | 5.4 |  |  | 
3 | Oc1ccc2c3c1O[C@H]1c4[nH]c5c(c4C[C@@]4(O)[C@@H](C2)N(CC2CC2)CC[C@]314)C[C@@]1(O)[C@H]2Cc3ccc(O)c4c3[C@@]1(CCN2CC1CC1)[C@H]5O4 |  | 0.55 nM |  |  |  |  |  |  |  |  |  |  |  |  |  | 
4 | Oc1ccc2c3c1O[C@H]1c4[nH]c5c(c4C[C@@]4(O)[C@@H](C2)NCC[C@]314)C[C@@]1(O)[C@H]2Cc3ccc(O)c4c3[C@@]1(CCN2CC1CC1)[C@H]5O4 |  |  |  |  |  |  |  | 1.9 | 2.5 nM | 8.5 | 41 | 22 | 4.8 |  |  | 
5 | NCC(=O)NCC(=O)N1CC[C@]23c4c5ccc(O)c4O[C@H]2c2[nH]c4c(c2C[C@@]3(O)[C@H]1C5)C[C@@]1(O)[C@H]2Cc3ccc(O)c5c3[C@@]1(CCN2CC1CC1)[C@H]4O5 | 2 | 11.7 nM | > 15 |  | 4.8 | 3 | 9.6 |  |  |  |  |  |  | 21 nM | 66 nM | 0.67
6 | Oc1ccc2c3c1O[C@H]1c4[nH]c5c(c4C[C@@]4(O)[C@@H](C2)N(CCc2ccccc2)CC[C@]314)C[C@@]1(O)[C@H]2Cc3ccc(O)c4c3[C@@]1(CCN2CC1CC1)[C@H]5O4 |  |  |  |  |  |  |  | 1.8 | 2.4 nM | 2.4 | 44 | 24 | 181 |  |  | 
7 | CCCCN1CC[C@]23c4c5ccc(O)c4O[C@H]2c2[nH]c4c(c2C[C@@]3(O)[C@H]1C5)C[C@@]1(O)[C@H]2Cc3ccc(O)c5c3[C@@]1(CCN2CC1CC1)[C@H]4O5 | 1.8 | 1.7 nM |  |  |  | 1820 | 61 |  |  |  |  |  |  | 0.04 nM | 73 nM | 1.9
8 | CCN1CC[C@]23c4c5ccc(O)c4O[C@H]2c2[nH]c4c(c2C[C@@]3(O)[C@H]1C5)C[C@@]1(O)[C@H]2Cc3ccc(O)c5c3[C@@]1(CCN2CC1CC1)[C@H]4O5 |  |  |  |  |  |  |  | 1.6 | 4.7 nM | 6.3 | 22 | 14 | 3.5 |  |  | 
9 | NCCN1CC[C@]23c4c5ccc(O)c4O[C@H]2c2[nH]c4c(c2C[C@@]3(O)[C@H]1C5)C[C@@]1(O)[C@H]2Cc3ccc(O)c5c3[C@@]1(CCN2CC1CC1)[C@H]4O5 | 1.6 | 5.1 nM | 41 | 10 | 12.5 | 14 | 20 |  |  |  |  |  |  | 3.4 nM | 46 nM | 1.9
10 | CCCCCN1CC[C@]23c4c5ccc(O)c4O[C@H]2c2[nH]c4c(c2C[C@@]3(O)[C@H]1C5)C[C@@]1(O)[C@H]2Cc3ccc(O)c5c3[C@@]1(CCN2CC1CC1)[C@H]4O5 |  |  |  |  |  |  |  | 3.1 | 3.8 nM | 3.1 | 27 | 8.7 | 8.7 |  |  | 
11 | CC(=O)N1CC[C@]23c4c5ccc(O)c4O[C@H]2c2[nH]c4c(c2C[C@@]3(O)[C@H]1C5)C[C@@]1(O)[C@H]2Cc3ccc(O)c5c3[C@@]1(CCN2CC1CC1)[C@H]4O5 |  |  |  |  |  |  |  | 1.8 | 30.3 nM | 2.8 | 4.3 | 2.4 | 1.5 |  |  | 
12 | N=C(N)NCCN1CC[C@]23c4c5ccc(O)c4O[C@H]2c2[nH]c4c(c2C[C@@]3(O)[C@H]1C5)C[C@@]1(O)[C@H]2Cc3ccc(O)c5c3C1(CCN2CC1CC1)[C@H]4O5 | 1.7 | 3.8 nM | 63 | 27 | 15 | 85 | 27 |  |  |  |  |  |  | 0.59 nM | 50 nM | 1
